Assay outcomes as filed in PubChem BioAssay.
CXCR6 inh – inhibitors of human CXCR6 receptor; O00574; CHO-K1 PathHunter CXCR6 beta-arrestin, luminescence; inhibition, % at 20 µM; 0.36% of 360,000 active; in the data active = inhibition above about 34%, passing the limit was not always enough;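 also: antagonist mode with CXCL16 agonist at 10 nM final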
APJ antag – blocks the human apelin receptor APJ | P35414 | CHO-K1 APJ beta-arrestin complementation, luminescence | inhibition, % at 20 µM | 0.32% of 330,000 active;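 active = inhibition above about 40% at 20 µM, limit read from the data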;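 also: cells challenged with 10 nM apelin-13 agonist together with compound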
APJ agonist – agonists of human APJ apelin receptor | P35414 | CHO-K1 APJ PathHunter beta-arrestin, luminescence; 0% DMSO wells, 100% apelin | activation, % at 20 µM | 0.11% of 330,000 active | AID 2520;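 active = activation more than six SD over the plate average, tested at 20 µM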
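system = engineered CHO-K1 APJ arrestin reporter cells | input = 1000 cells per well | timing = overnight seeding, 90 min compound at 25 °C, 1 h detection | measured by = enzyme-fragment complementation luminescence | read-out = beta-arrestin recruitment to APJ as agonist activity, luminescent signal | control set = negative DMSO alone, positive Apelin-13 at 10 nM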
m5-HT2A agonist – mouse HTR2A agonism via beta-arrestin recruitment. CHO-K1 mHTR2A beta-arrestin complementation, luminescence; percent of 30 µM serotonin response. P35363. 0.66% of 360,000 active. activation, % at 7.6 µM;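 active = activation above a run cutoff, the mean activation of all tested compounds plus 3 SD, cut at about 14% in these data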
Target sequence (P35363 whole entry, looked up): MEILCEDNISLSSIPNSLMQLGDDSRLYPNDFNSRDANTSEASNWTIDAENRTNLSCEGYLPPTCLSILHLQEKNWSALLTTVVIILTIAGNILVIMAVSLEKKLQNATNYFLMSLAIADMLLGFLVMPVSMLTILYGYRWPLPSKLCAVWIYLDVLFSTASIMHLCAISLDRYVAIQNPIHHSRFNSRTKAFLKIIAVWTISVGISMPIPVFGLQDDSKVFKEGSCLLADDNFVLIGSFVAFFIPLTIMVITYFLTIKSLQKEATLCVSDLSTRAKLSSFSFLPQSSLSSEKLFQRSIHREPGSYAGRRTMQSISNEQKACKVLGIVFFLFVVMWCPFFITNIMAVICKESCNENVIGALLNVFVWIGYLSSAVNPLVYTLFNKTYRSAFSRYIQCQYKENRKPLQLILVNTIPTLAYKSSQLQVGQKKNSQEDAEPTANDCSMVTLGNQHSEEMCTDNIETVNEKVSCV
NTR1 agonist – agonists of human neurotensin receptor NTR1; P30989; NTR1-U2OS beta-arrestin-GFP spot imaging, agonist mode; activation, % at 20 µM; 0.17% of 330,000 active; AID 493036;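 active = activation at or above 40% of the spot to cytoplasm intensity ratio, with at least 20 cells analyzed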
CCR6 antagonist – CCR6 (human) receptor antagonism. AID 493098. P51684. CHO-K1 CCR6 PathHunter beta-arrestin, luminescence, CCL20-stimulated. 0.49% of 340,000 active. inhibition, % at 20 µM;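 active = compounds whose inhibition of the agonist-driven luminescence signal at 20 µM reaches about 50%, limit read from the data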;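 also: cells stimulated with CCL20 at 14 nM final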
MOR ag counter – OPRM1 agonism in mouse HTR2A counterscreen; shares compounds with m5-HT2A agonist; U2OS OPRM1 beta-arrestin PathHunter, luminescence; DMSO 0%, DAMGO 9.3 µM 100%; activation, % at 9.3 µM; 5.3% of 2,300 active; AID 624380;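 active = mean activation above the mean of DMSO-only wells plus 3 SD, cut at about 0.5% in these data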
m5-HT2A ag conf – confirmation of mouse HTR2A serotonin receptor agonists. shares compounds with m5-HT2A agonist. CHO-K1 PathHunter beta-arrestin recruitment, luminescence; DMSO 0%, 30 µM serotonin 100%. activation, % at 7.6 µM. 19% of 2,300 active;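 active = mean activation across triplicates above the hit threshold derived in the original primary screen, cut at about 15% in these data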
Large screens that a line does not name were inactive (follow-up assays come after a bar, where shown). Shown are actives, neighbours in structure and some others; about 1.5% of the full set was active somewhere.

CCN(CC(=O)Nc1c(F)cccc1F)C(=O)Cn1[nH]c(=O)c2ccccc2c1=O	none
O=C(Nc1ccccc1C(F)(F)F)c1cnccn1	m5-HT2A agonist 19 | MOR ag counter inactive | m5-HT2A ag conf inactive
O=C(COC(=O)c1ccccn1)NC(=O)c1ccccc1	none
COc1ccc2cc(C(C)C(=O)Nc3cccc(S(=O)(=O)N(C)C)c3)ccc2c1 (centres undefined)	none
CCc1ccc(C(=O)C(C)OC(=O)Cn2cnc3c2c(=O)n(C)c(=O)n3C)cc1 (centres undefined)	m5-HT2A agonist 17 | MOR ag counter inactive | m5-HT2A ag conf inactive
CC1CCN(C(=O)c2ccccc2NS(=O)(=O)c2ccccc2)CC1	none
CC(C)Cc1cc(C(=O)Nc2sc3c(c2C#N)CCC3)no1	m5-HT2A agonist 17.4 | MOR ag counter inactive | m5-HT2A ag conf inactive
Cc1c(NC(=O)CN2C(=O)c3ccc([N+](=O)[O-])cc3C2=O)c(=O)n(-c2ccccc2)n1C	m5-HT2A agonist 17.2 | MOR ag counter inactive | m5-HT2A ag conf inactive
COc1ccc2oc(C(=O)Nc3nc4ccccc4[nH]3)c(C)c2c1	m5-HT2A agonist 148.8 | MOR ag counter inactive | m5-HT2A ag conf 55.9
N#CC1(Cc2ccccc2Cl)c2ccccc2C=CN1C(=O)c1ccccc1 (centres undefined)	m5-HT2A agonist 19 | MOR ag counter inactive | m5-HT2A ag conf inactive
CCOC(=O)c1ccc(NC(=O)CSCC(=O)OCC(=O)c2ccccc2)cc1	m5-HT2A agonist 15 | MOR ag counter inactive | m5-HT2A ag conf inactive
O=C(Nc1ccc(C(=O)O)cc1)/C(=C\c1ccccc1)NC(=O)c1ccccc1	m5-HT2A agonist 18 | MOR ag counter inactive | m5-HT2A ag conf inactive
CCOc1ncccc1C(=O)Nc1cc(S(=O)(=O)N2CCCCCC2)ccc1OC	none
CN(C)S(=O)(=O)N1CCC(Oc2ccc(C(=O)N3C[C@@H]4CCC[C@H]3C4)cc2)CC1	none
Cc1ccc(P(=O)(CO)c2ccc(C)cc2)cc1	m5-HT2A agonist 15 | MOR ag counter inactive | m5-HT2A ag conf inactive
COc1ccc(O)c(/C=C2/SC(=S)N(Cc3ccccc3)C2=O)c1	none
O=C(Nc1ccccc1)Nc1ccc2ccccc2n1	m5-HT2A agonist 16 | MOR ag counter inactive | m5-HT2A ag conf inactive
Cn1cc(C(C[N+](=O)[O-])c2ccccc2)c2ccccc21 (centres undefined)	none
Cc1noc(C)c1NC(=O)N(C)C[C@@H]1OCc2cnnn2CCCC(=O)N([C@@H](C)CO)C[C@@H]1C	none (no result: APJ antag, APJ agonist, NTR1 agonist, CCR6 antagonist)
CC(=O)c1cn(-c2ccc(Cl)cc2)c(=O)n(Cc2ccc(F)cc2)c1=O	none
COC(=O)CSc1[nH]c(=O)cc(C)c1C#N	m5-HT2A agonist 17 | MOR ag counter inactive | m5-HT2A ag conf inactive
CN(C)c1cc(Nc2ccc(O)cc2)c([N+](=O)[O-])c2nonc12	none
CCOC(=O)c1cccnc1SCC(=O)Nc1ccc(C)cc1	m5-HT2A agonist 16 | MOR ag counter inactive | m5-HT2A ag conf inactive
CC(C)(CNC(=O)c1ccc(-c2cccc(C(F)(F)F)c2)o1)N1CCOCC1	none
CC(OC(=O)C1CC2CCCC(C1)C2=O)C(=O)Nc1cccc([N+](=O)[O-])c1 (centres undefined)	none
O=C(Nc1cc([N+](=O)[O-])ccc1N1CCCC1)c1cccs1	none
Nc1nccc(/C=C/c2c(F)cccc2Cl)n1	none
O=C(/C=C/c1ccc([N+](=O)[O-])cc1)N1CCN(S(=O)(=O)c2ccccc2)CC1	m5-HT2A agonist 18 | MOR ag counter inactive | m5-HT2A ag conf inactive
CCOC(=O)c1ccc(N2N=C(C)/C(=C/C=C/c3ccco3)C2=O)cc1	none
CN(CCCNC(=O)Cn1cccc1C(=O)c1ccccc1)C1CCCCC1	none
Cc1cc(/C=C(\C#N)C(=O)NC2CCCCCC2)c(C)n1C	m5-HT2A agonist 18 | MOR ag counter inactive | m5-HT2A ag conf inactive
CC1(/[N+]([O-])=C\c2ccccc2F)CCCCC1=O (centres undefined)	m5-HT2A agonist 16.4 | MOR ag counter inactive | m5-HT2A ag conf inactive
CC1(OC(=O)C2CCCC2)C(=O)C=C2C=C(c3ccsc3)N(C3CC3)C=C2C1=O (centres undefined)	m5-HT2A agonist 15 | MOR ag counter inactive | m5-HT2A ag conf inactive
CCOC(=O)c1[nH]c2ccccc2c1NC(=O)Nc1ccc(OC)cc1	m5-HT2A agonist 25 | MOR ag counter inactive | m5-HT2A ag conf inactive
C#CCOCCOCCOCCNc1nc(N2CCOCC2)nc(N2CCN(C(=O)CCCCCCCCCCNC(=O)[C@@H](CCC(=O)O)n3cc(CCCCCN)nn3)CC2)n1	m5-HT2A agonist 15 | MOR ag counter inactive | m5-HT2A ag conf inactive
CC(C)(C)Nc1nc2nonc2nc1NC(C)(C)C	m5-HT2A agonist 36 | MOR ag counter inactive | m5-HT2A ag conf 20
OC(COCc1cccs1)CN1CCN(c2ccccc2Cl)CC1 (centres undefined)	none
Nc1nc(F)nc2c1ncn2[C@@H]1O[C@H](CO)[C@@H](O)[C@H]1O	m5-HT2A agonist 20 | MOR ag counter 0.9 | m5-HT2A ag conf inactive
COc1cc(C2N(c3cccc(Cl)c3)C(=O)C3CCCN32)cc(OC)c1OC (centres undefined)	m5-HT2A agonist 21.2 | MOR ag counter inactive | m5-HT2A ag conf inactive
COc1cccc(-c2nc(NCC3CCCO3)c3ccccc3n2)c1O (centres undefined)	m5-HT2A agonist 32 | MOR ag counter inactive | m5-HT2A ag conf 15
COc1ccc(CC(=O)Nc2ccc(-c3noc(-c4ccccc4OC)n3)cc2)cc1	m5-HT2A agonist 18.2 | MOR ag counter 3.0 | m5-HT2A ag conf inactive
COCc1ccc(CN2CCC(n3nccc3NC(=O)C(OC)c3ccccc3)CC2)o1 (centres undefined)	m5-HT2A agonist 14.7 | MOR ag counter inactive | m5-HT2A ag conf inactive
O=C(C[n+]1cc(-c2ccccc2)n2c1CCC2)Nc1nc(-c2ccc(F)cc2)cs1	m5-HT2A agonist 20.6 | MOR ag counter inactive | m5-HT2A ag conf 51.4
CCOC(=O)[C@H]1[C@H]2COc3ccc(OC)cc3[C@@H]2N2C(=O)[C@H](C)NC(=O)[C@@]12C	m5-HT2A agonist 20 | MOR ag counter inactive | m5-HT2A ag conf inactive
S=c1[nH]nc(C2CC2)n1Cc1ccccc1	none
CC1CCC(NC(=O)c2cccc(S(=O)(=O)NCc3ccccc3)c2)CC1 (centres undefined)	none
COc1ccc2c(c1)OC(=O)CC2c1ccccc1OC (centres undefined)	m5-HT2A agonist 15.6 (no result: APJ antag, APJ agonist) | MOR ag counter inactive | m5-HT2A ag conf inactive
NC(=O)COc1ccccc1C1=NO[C@@](CC(=O)O)(C(=O)Nc2ccc3c(c2)OCCO3)C1	none
COCCOC(=O)c1c(N)n(CCCN2CCOCC2)c2nc3ccccc3nc12	none
